A word on the IC50: it is the concentration that inhibits the measured activity by half.

Four compounds from paper PMC7246176 (Nature chemical biology, 2020) can be followed below.

Molecules are shown by their SMILES. Where two headings read alike, the source gives them in different places.

In assay [1] the test system is PATU-8988T cells. The assay is described as follows: Cell viability, 2D-adherent monolayer culture, PATU-8988T. The class given is cell-based, human. The settings on record: read-out: PATU-8988T cells 2D monolayer culture IC50, 120 h. The gist of the method: (§1)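 PATU-8988T and PATU-8902 cells were plated at 100 cells/well in 50 μL media, either adherent (2D) or in ultra-low attachment spheroid plates (3D), overnight. Test compound was pin-transferred and cells were incubated 120 h. Viability was read by CellTiter-Glo luminescence after 15 min at room temperature. Data were normalized to DMSO-treated wells per cell line and fitted.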

Assay [2] deals with PATU-8988T cells. The assay is described as follows: Cell viability, ultra-low adherent 3D-spheroid culture, PATU-8988T. The class given is cell-based, human. The conditions noted are these: read-out: PATU-8988T cells 3D spheroid culture IC50, 120 h. The method in brief:
(§2)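 PATU-8902 or PATU-8988T cells were plated at 100 cells/well and left overnight to adhere (2D plates) or to form spheroids (ultra-low-attachment 3D spheroid plates). Compound was pin-transferred, then 120 h incubation. Viability by CellTiter-Glo luminescence after 15 min at room temperature, normalized to DMSO-treated wells for each cell line.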

Assay [3] relates to PATU-8902 cells. The assay is described as follows: Cell viability, 2D-adherent monolayer culture, PATU-8902. The class given is cell-based, human. The conditions noted are these: read-out: PATU-8902 cells 2D monolayer culture IC50. The method in brief:
as §2

Assay [4] concerns PATU-8902 cells. The assay is described as follows: Cell viability, ultra-low adherent 3D-spheroid culture, PATU-8902. The class given is cell-based, human. The conditions noted are these: read-out: PATU-8902 cells 3D spheroid culture IC50. The gist of the method:
as §1

Another assay deals with PANFR0172_T2. The assay is described as follows: Patient-derived pancreatic organoid viability, PANFR0172_T2. The class given is cell-based, human. The conditions noted are these: read-out: PANFR0172_T2 3D organoid culture IC50. The method in brief:
(§3)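 Patient-derived PDAC organoids were dissociated to single cells and plated at 1000 viable cells/well in complete organoid medium with 10% Matrigel, in ultra-low-attachment 384-well plates. After 24 h, compound was added by digital dispenser, then 7 days incubation. Read-out was CellTiter-Glo 3D luminescence after 1 h shaking at room temperature, normalized to DMSO wells for each culture.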

A further assay deals with PANFR0172_T3. As to the kind of experiment: Patient-derived pancreatic organoid viability, PANFR0172_T3. The class given is cell-based, human. The conditions noted are these: read-out: PANFR0172_T3 3D organoid culture IC50. The method in brief:
as §3

The next assay concerns PANFR0172_T4. As to the kind of experiment: Patient-derived pancreatic organoid viability, PANFR0172_T4. The class given is cell-based, human. The conditions noted are these: read-out: PANFR0172_T4 3D organoid culture IC50. The gist of the method:
as §3

In a further assay the test system is PANFR0029_T2. As to the kind of experiment: Patient-derived pancreatic organoid viability, PANFR0029_T2. The conditions noted are these: read-out: PANFR0029_T2 3D organoid culture IC50. The class given is cell-based, human. The gist of the method:
as §3

Another assay has as its target T1, DCLK1 (Homo sapiens, UniProt O15075).
T1 sequence (O15075 1-740): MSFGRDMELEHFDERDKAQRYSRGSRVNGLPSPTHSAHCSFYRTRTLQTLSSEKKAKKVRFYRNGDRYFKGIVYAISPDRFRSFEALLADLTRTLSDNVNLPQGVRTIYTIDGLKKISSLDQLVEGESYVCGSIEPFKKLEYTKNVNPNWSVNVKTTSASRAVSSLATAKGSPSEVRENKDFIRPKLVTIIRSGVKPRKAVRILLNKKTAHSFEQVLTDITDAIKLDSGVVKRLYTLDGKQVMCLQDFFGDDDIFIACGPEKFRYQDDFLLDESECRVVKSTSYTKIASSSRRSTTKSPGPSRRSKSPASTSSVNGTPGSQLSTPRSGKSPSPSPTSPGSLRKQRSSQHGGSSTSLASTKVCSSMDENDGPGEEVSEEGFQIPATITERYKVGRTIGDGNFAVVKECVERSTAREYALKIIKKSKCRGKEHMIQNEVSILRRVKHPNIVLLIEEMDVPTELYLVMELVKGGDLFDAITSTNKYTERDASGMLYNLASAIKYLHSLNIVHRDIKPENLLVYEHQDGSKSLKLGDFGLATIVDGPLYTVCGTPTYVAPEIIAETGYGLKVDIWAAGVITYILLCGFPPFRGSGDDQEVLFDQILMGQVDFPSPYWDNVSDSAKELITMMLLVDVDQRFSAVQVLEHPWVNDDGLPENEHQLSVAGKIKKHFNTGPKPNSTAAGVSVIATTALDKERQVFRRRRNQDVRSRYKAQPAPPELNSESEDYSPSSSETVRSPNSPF
As to the kind of experiment: 33P-ATP DCLK1 kinase assay. The class given is biochemical. The conditions noted are these: DCLK1 kinase assay IC50, 33P-ATP; ATP 50 μM (Km).

Assay [5] addresses T2, DCLK1-Nluc in HCT116 cells (Homo sapiens, UniProt O15075).
T2 sequence (O15075 1-729 isoform O15075-2): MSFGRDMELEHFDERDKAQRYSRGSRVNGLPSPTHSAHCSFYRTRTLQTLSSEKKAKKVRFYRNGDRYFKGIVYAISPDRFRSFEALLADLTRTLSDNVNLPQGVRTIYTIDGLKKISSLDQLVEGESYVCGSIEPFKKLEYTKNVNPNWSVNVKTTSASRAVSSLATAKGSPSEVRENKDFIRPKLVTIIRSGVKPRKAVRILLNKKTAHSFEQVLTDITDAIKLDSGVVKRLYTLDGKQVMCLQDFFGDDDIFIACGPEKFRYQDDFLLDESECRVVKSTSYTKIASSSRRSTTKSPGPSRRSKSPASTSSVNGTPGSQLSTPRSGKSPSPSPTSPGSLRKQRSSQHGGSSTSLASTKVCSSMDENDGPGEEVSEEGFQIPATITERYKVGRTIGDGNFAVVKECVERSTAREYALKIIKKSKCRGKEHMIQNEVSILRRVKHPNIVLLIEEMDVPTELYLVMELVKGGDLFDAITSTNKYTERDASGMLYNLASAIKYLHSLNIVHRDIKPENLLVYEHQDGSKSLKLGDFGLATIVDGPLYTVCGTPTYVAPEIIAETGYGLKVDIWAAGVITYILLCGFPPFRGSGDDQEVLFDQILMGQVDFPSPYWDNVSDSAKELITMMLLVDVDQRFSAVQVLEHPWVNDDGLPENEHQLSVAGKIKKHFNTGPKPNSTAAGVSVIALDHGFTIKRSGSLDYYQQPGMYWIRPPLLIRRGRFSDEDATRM
The assay is described as follows: DCLK1 NanoBRET target engagement assay in HCT116 cells. The class given is cell-based. A general note: BRET reads energy transfer from a luciferase to a nearby fluorophore.

The target of a further assay is T3, DCLK2 (Homo sapiens, UniProt Q8N568).
T3 sequence (Q8N568 1-766): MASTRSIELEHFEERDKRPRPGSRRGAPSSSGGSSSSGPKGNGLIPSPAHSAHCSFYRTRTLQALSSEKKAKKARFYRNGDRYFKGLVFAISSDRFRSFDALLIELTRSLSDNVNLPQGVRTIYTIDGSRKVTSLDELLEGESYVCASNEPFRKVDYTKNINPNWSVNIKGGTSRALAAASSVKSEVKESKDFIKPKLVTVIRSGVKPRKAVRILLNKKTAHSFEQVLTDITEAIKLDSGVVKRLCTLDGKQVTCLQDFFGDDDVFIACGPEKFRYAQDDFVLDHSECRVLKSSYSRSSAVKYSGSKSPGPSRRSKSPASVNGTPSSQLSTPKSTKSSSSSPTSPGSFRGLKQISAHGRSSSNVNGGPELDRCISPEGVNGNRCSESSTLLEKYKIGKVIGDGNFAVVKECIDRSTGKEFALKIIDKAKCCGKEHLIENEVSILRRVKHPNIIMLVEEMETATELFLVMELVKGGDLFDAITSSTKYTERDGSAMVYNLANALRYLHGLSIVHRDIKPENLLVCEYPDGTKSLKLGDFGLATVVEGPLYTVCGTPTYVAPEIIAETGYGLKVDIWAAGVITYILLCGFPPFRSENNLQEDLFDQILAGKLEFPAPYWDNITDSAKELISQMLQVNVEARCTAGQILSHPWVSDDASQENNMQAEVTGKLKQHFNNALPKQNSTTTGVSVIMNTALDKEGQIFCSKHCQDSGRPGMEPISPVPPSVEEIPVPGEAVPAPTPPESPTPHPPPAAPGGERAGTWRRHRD
As to the kind of experiment: DCLK2 KINOMEscan binding assay. The method in brief: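 KINOMEscan competition binding run by a contract lab. Test compound in 12-point dose response, top concentration 10 μM. Values are the mean of n = 2 biologically independent samples.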

Another assay concerns the target LRRK2 (Homo sapiens, UniProt Q5S007). The assay is described as follows: LRRK2 ADAPTA kinase assay. The conditions noted are these: LRRK2 kinase assay IC50, ADAPTA; Table 1. The class given is biochemical.
Another assay concerns DCLK1 protein levels. The assay is described as follows: DCLK1 protein levels by immunoblot in PDAC cells. The class given is cell-based, human. The conditions noted are these: after 48 h, PATU-8988T and PATU-8902 cells. A general note: In western blotting, separated proteins are transferred to a membrane and probed.
The next assay has as its system FKBP12^F36V-KRAS^G12V. The assay is described as follows: KRAS G12V degradation by immunoblot in FKBP12F36V-KRASG12V. The class given is cell-based, human. The settings on record: KRAS^−/− cells.
The mark [6] stands for this setting: viability, 7 d, P.R. = partial response.

Sequence of LRRK2 (Q5S007 whole entry): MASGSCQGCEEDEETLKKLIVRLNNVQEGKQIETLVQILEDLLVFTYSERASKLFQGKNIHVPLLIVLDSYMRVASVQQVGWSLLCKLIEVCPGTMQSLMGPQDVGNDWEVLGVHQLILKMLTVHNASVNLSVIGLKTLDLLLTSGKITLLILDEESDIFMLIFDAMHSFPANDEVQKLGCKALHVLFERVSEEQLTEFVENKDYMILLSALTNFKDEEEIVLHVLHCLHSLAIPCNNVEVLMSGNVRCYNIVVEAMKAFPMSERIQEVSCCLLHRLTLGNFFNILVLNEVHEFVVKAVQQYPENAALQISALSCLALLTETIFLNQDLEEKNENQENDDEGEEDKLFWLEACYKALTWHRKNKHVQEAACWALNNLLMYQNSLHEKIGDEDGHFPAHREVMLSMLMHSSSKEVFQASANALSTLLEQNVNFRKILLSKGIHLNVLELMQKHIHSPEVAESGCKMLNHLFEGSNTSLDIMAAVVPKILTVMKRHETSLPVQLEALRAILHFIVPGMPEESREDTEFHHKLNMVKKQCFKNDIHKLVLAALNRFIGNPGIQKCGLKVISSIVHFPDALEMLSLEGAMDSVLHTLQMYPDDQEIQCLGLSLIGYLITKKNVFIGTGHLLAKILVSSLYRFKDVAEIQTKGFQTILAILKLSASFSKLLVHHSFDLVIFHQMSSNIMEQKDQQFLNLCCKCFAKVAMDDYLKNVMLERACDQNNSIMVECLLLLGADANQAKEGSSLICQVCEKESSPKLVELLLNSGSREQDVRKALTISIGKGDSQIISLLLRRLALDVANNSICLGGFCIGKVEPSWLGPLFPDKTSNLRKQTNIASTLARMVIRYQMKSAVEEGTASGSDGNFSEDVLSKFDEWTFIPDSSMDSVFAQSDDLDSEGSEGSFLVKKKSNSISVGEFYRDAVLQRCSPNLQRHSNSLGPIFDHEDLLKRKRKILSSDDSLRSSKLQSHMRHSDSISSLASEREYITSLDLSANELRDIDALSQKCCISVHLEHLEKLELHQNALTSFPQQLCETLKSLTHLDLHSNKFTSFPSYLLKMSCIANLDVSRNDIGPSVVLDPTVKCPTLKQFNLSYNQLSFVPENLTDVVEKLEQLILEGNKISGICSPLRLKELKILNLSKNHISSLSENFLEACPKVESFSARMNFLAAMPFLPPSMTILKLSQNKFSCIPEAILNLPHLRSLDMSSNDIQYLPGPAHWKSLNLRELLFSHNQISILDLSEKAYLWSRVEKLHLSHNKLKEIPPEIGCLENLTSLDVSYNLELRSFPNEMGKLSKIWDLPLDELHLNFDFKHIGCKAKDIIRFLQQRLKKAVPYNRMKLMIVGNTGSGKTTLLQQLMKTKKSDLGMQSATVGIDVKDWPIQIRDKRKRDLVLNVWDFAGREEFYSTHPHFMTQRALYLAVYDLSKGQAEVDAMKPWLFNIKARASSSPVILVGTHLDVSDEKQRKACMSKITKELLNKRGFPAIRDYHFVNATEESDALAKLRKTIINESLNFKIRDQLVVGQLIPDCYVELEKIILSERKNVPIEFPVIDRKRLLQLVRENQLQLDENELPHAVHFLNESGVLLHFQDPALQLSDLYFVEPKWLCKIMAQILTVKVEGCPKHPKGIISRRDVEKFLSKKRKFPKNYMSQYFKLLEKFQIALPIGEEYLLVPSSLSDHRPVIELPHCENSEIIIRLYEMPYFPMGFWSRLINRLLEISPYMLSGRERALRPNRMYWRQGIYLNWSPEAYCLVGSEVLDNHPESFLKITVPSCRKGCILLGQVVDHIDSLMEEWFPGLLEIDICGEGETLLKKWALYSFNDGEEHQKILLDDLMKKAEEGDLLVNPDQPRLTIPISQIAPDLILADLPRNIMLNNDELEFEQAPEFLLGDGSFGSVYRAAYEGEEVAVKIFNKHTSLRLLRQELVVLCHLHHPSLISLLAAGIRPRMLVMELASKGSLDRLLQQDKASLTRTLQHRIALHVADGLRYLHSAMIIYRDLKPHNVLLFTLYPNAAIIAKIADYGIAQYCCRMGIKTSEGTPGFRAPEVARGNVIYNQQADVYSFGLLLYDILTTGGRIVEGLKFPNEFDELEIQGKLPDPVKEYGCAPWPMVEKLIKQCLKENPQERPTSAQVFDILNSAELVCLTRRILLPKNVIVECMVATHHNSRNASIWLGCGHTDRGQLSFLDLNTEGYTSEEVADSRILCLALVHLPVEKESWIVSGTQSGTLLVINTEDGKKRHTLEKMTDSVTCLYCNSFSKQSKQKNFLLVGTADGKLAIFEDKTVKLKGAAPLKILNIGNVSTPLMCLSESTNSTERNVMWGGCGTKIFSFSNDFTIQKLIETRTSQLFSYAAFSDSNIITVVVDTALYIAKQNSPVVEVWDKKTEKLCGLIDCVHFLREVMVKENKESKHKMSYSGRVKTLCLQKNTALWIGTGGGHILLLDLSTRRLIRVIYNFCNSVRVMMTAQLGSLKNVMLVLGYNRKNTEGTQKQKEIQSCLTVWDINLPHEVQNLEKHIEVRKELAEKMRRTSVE

As to `Cc1sc2c(c1C)C(c1ccc(Cl)cc1)=N[C@@H](CC(=O)OC(C)(C)C)c1nnc(C)n1-2` [JQ1], the concentration for half-maximal inhibition (IC50) in the assay on PATU-8988T cells [1] (cell viability, P.R. = partial response) is 67.4 nM; in the assay with PATU-8988T cells [2] (cell viability), 111 nM; in the assay on PATU-8902 cells [3] (cell viability, 120 h), 1810 nM; with PATU-8902 cells [4] (cell viability, 120 h, P.R. = partial response), more than 1000 nM; in the assay with PANFR0172_T2 (setting [6]) it was more than 1000 nM; in the assay with PANFR0172_T3 (setting [6]), more than 1000 nM. For the same compound, the IC50 is more than 1000 nM in the assay with PANFR0172_T4 (setting [6]) and 363 nM with PANFR0029_T2 (viability, 7 d, DCLK1-negative organoids).

Consider `COc1cc(C(=O)N2CCC(N3CCN(C)CC3)CC2)ccc1Nc1ncc2c(n1)N(C)c1ccccc1C(=O)N2C` [LRRK2-IN-1], for which the IC50 against DCLK1 was determined as 55 nM; in assay [5], 400 nM; at DCLK2, 9.9 nM; against LRRK2, 4.1 nM; in the assay with PATU-8988T cells [1] (Homo sapiens, PaTu 8988t), 1150 nM; with PATU-8988T cells [2] (Homo sapiens, PaTu 8988t) it was 1870 nM. Moreover, the IC50 was more than 20000 nM in the assay with PATU-8902 cells [3] (Homo sapiens, PaTu 8902, 120 h); more than 1000 nM in the assay on PATU-8902 cells [4] (Homo sapiens, PaTu 8902, 120 h); 1340 nM with PANFR0172_T2 (Homo sapiens, 168 h); 1500 nM in the assay on PANFR0172_T3 (Homo sapiens, 168 h); more than 20000 nM in the assay on PANFR0172_T4 (Homo sapiens, 168 h).

For `CC(=O)Nc1cccc(-n2c(=O)n(C3CC3)c(=O)c3c(Nc4ccc(I)cc4F)n(C)c(=O)c(C)c32)c1` [Trametinib], the IC50 with PATU-8988T cells [1] (Homo sapiens, PaTu 8988t) was 60 nM; in the assay with PATU-8988T cells [2] (Homo sapiens, PaTu 8988t), 1 nM; in the assay on PATU-8902 cells [3] (Homo sapiens, PaTu 8902, 120 h) it was 4.89 nM; in the assay with PATU-8902 cells [4] (Homo sapiens, PaTu 8902, 120 h), less than 0.63 nM; in the assay on PANFR0172_T2 (Homo sapiens, 168 h), 791 nM; in the assay with PANFR0172_T3 (Homo sapiens, 168 h) it was 1180 nM. The IC50 in the assay on PANFR0172_T4 (Homo sapiens, 168 h) was more than 20000 nM; in the assay on PANFR0029_T2 (Homo sapiens, 168 h) it was 185 nM. The “effect on DCLK1 protein levels” value with DCLK1 protein levels is recorded as “diminished DCLK1 protein levels”.

On to `CC[C@H](C(=O)N1CCCC[C@H]1C(=O)O[C@H](CCc1ccc(OC)c(OC)c1)c1ccccc1OCC(=O)NCCCCCCOc1cccc2c1C(=O)N(C1CCC(=O)NC1=O)C2=O)c1cc(OC)c(OC)c(OC)c1` (some centres unmarked) [dTAG-13], for which, in the assay with FKBP12^F36V-KRAS^G12V, the “time to initiation of KRAS^G12V degradation” value was not above 1 h.
